Assay results published in ChEMBL document CHEMBL1121911, “Analgesic narcotic antagonists. 8. 7 alpha-Alkyl-4,5 alpha-epoxymorphinan-6-ones” (1981).
Calls of active or inactive are those of the source. The rule behind the calls is not given here.

Legend:
Rattus norvegicus [1] = assay: Narcotic antagonist activity in heat stimulus rat tail flick assay after subcutaneous administration; type: functional; details: sc
Method in brief: (§1)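 Subcutaneous dosing. Salts were given in distilled H2O, and free bases were dissolved with 1 N HCl and then diluted. Each ED50 (agonist) or AD50 (antagonist) came from at least three doses, with at least five animals per dose.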

Mus musculus [2] = assay: Compound was tested for narcotic agonistic activity in acetic acid mouse writhing assay after subcutaneous administration of the drug at a dose of 28 uM/kg; Inactive; type: functional, organism-based
Mus musculus [3] = assay: Narcotic agonistic activity in acetic acid mouse writhing assay after subcutaneous administration of the drug; type: functional; details: sc; method in brief: as §1
Mus musculus [4] = assay: Compound was tested for narcotic agonistic activity in acetic acid mouse writhing assay after subcutaneous administration of the drug at a dose of 25 uM/kg; Inactive; type: functional, organism-based
Rattus norvegicus [5] = assay: Compound was tested for antinociceptive activity in heat stimulus rat tail flick assay after subcutaneous administration of the drug at a dose of 30 umol/Kg; Inactive; type: functional, organism-based
Rattus norvegicus [6] = assay: Compound was tested for antinociceptive activity in heat stimulus rat tail flick assay after subcutaneous administration of the drug; type: functional; details: sc; method in brief: as §1
Rattus norvegicus [7] = assay: Compound was tested for antinociceptive activity in heat stimulus rat tail flick assay after subcutaneous administration of the drug at a dose of 28 umol/Kg; Inactive; type: functional, organism-based
Mus musculus [8] = assay: Compound was tested for narcotic agonistic activity in acetic acid mouse writhing assay after subcutaneous administration of the drug at a dose of 18 uM/kg; Inactive; type: functional, organism-based
Mus musculus [9] = assay: Compound was tested for narcotic agonistic activity in acetic acid mouse writhing assay after subcutaneous administration of the drug at a dose of 26 uM/kg; Inactive; type: functional, organism-based
Rattus norvegicus [10] = assay: Compound was tested for antinociceptive activity in heat stimulus rat tail flick assay after subcutaneous administration of the drug at a dose of 23 umol/Kg; Inactive; type: functional, organism-based
Mus musculus [11] = assay: Compound was tested for narcotic agonistic activity in acetic acid mouse writhing assay after subcutaneous administration of the drug at a dose of 23 uM/kg; Inactive; type: functional, organism-based
Rattus norvegicus [12] = assay: Compound was tested for antinociceptive activity in heat stimulus rat tail flick assay after subcutaneous administration of the drug at a dose of 25 umol/Kg; Inactive; type: functional, organism-based
Rattus norvegicus [13] = assay: Compound was tested for antinociceptive activity in heat stimulus rat tail flick assay after subcutaneous administration of the drug at a dose of 29 umol/Kg; Inactive; type: functional, organism-based
Rattus norvegicus [14] = assay: Compound was tested for antinociceptive activity in heat stimulus rat tail flick assay after subcutaneous administration of the drug at a dose of 21 umol/Kg; Inactive; type: functional, organism-based
Rattus norvegicus [15] = assay: Compound was tested for antinociceptive activity in heat stimulus rat tail flick assay after subcutaneous administration of the drug at a dose of 18 umol/Kg; Inactive; type: functional, organism-based

Row | SMILES | ED50 (Rattus norvegicus [1]) [µmol/kg] | ED50 (Mus musculus [3]) [µmol/kg] | also measured
1 | COc1ccc2c3c1O[C@H]1C(=O)CC[C@@]4(O)[C@@H](C2)N(CC2CC2)CC[C@]314 | 0.7 | – | ED50 (Mus musculus [2]): inactive
2 | COc1ccc2c3c1O[C@H]1C(=O)CCC4(O)C(C2)N(CC2CCC2)CCC314 (stereo not given in full) | > 18 | 16.2 | –
3 | O=C1CCC2(O)C3Cc4ccc(O)c5c4C2(CCN3CC2CCC2)[C@H]1O5 (stereo not given in full) | 1.1 | 9.7 | –
4 | COc1ccc2c3c1OC1C(=O)[C@@H](C)CC4C(C2)N(CC2CC2)CCC314 (stereo not given in full) | 4.1 | – | ED50 (Mus musculus [4]): inactive
5 | COc1ccc2c(c1O)C13CCN(CC4CCC4)C(C2)C1[C@@H](C)[C@H](C)C(=O)C3 (stereo not given in full) | > 22 | 14 | –
6 | O=C1CCC2C3Cc4ccc(O)c5c4C2(CCN3CC2CCC2)[C@H]1O5 (stereo not given in full) | 5 | 0.2 | –
7 | O=C1CCC2C3Cc4ccc(O)c5c4C2(CCN3CC2CC2)[C@H]1O5 (stereo not given in full) | 0.6 | 4.1 | –
8 | COc1ccc2c3c1O[C@H]1C(=O)[C@@H](C)[C@H](C)C4C(C2)N(CC2CCC2)CCC341 (stereo not given in full) | > 26 | > 26 | –
9 | COc1ccc2c3c1O[C@H]1c4oc(C)cc4CC4C(C2)N(C)CCC341 (stereo not given in full) | – | 12.3 | ED50 (Rattus norvegicus [5]): inactive
10 | CN1CC[C@]23c4c5ccc(O)c4O[C@H]2[C@@H](O)C=C[C@H]3[C@H]1C5 [MORPHINE] | – | – | ED50 (Rattus norvegicus [6]): 19 µmol/kg
11 | COc1ccc2c3c1O[C@H]1C(=O)CCC4C(C2)N(CC2CCC2)CCC341 (stereo not given in full) | – | 20.3 | –
12 | C[C@@H]1C(=O)[C@@H]2Oc3c(O)ccc4c3C23CCN(CC2CCC2)C(C4)C3[C@H]1C (stereo not given in full) | 6.5 | 15 | –
13 | C=CCN1CC[C@]23c4c5ccc(O)c4O[C@H]2[C@@H](O)C=C[C@H]3[C@H]1C5 [NALORPHINE] | 2.5 | 3.5 | –
14 | COc1ccc2c(c1OC)C13CCN(CC4CC4)C(C2)C1C[C@H](C)C(=O)C3 (stereo not given in full) | ~25 | 9.1 | –
15 | COc1ccc2c3c1O[C@H]1C(=O)CCC4C(C2)N(CC2CC2)CCC341 (stereo not given in full) | 7.9 | 39.6 | –
16 | COc1ccc2c3c1O[C@H]1C(=O)[C@@H](CO)CC4C(C2)N(C)CCC341 (stereo not given in full) | – | 9.1 | ED50 (Rattus norvegicus [5]): inactive
17 | COc1ccc2c3c1O[C@H]1C(=O)[C@@H](C)CC4(O)C(C2)N(CC2CC2)CCC314 (stereo not given in full) | 25.4 | 18.7 | –
18 | COc1ccc2c3c1O[C@H]1C(=O)/C(=C/N(C)C)CC4C(C2)N(C)CCC341 (stereo not given in full) | – | 11 | ED50 (Rattus norvegicus [7]): inactive
19 | COc1ccc2c3c1O[C@H]1[C@@H](O)[C@@H](CC(C)(C)O)CC4C(C2)N(C)CCC341 (stereo not given in full) | – | – | ED50 (Rattus norvegicus [6]): > 18 µmol/kg; ED50 (Mus musculus [8]): inactive
20 | C[C@@H]1C(=O)[C@@H]2Oc3c(O)ccc4c3C23CCN(CC2CC2)C(C4)C3[C@H]1C (stereo not given in full) | 1.5 | – | ED50 (Mus musculus [9]): inactive
21 | COc1ccc2c3c1O[C@H]1C(=O)[C@@H](C)CC4C(C2)N(C)CCC341 (stereo not given in full) | – | 2.7 | ED50 (Rattus norvegicus [6]): 4.2 µmol/kg
22 | C[C@H]1CC2(O)C3Cc4ccc(O)c5c4C2(CCN3CC2CC2)[C@@H](O5)C1=O (stereo not given in full) | 0.09 | – | ED50 (Mus musculus [9]): inactive

Row | SMILES | ED50 (Rattus norvegicus [1]) [µmol/kg] | ED50 (Mus musculus [3]) [µmol/kg] | also measured
23 | COc1ccc2c3c1O[C@H]1C(=O)[C@@H](CC(C)(C)C)CC4C(C2)N(C)CCC341 (stereo not given in full) | – | – | ED50 (Rattus norvegicus [10]): inactive; ED50 (Mus musculus [11]): inactive
24 | COc1ccc2c3c1O[C@H]1C(=O)CC[C@@]4(O)[C@@H](C2)N(C)CC[C@]314 [OXYCODONE] | – | 1.5 | ED50 (Rattus norvegicus [6]): 2.9 µmol/kg
25 | O=C1CC[C@@]2(O)[C@H]3Cc4ccc(O)c5c4[C@@]2(CCN3CC2CC2)[C@H]1O5 [NALTREXONE] | 0.2 | > 28 | –
26 | COc1ccc2c3c1O[C@H]1C(=O)[C@@H](Cc4ccccc4)CC4C(C2)N(C)CCC341 (stereo not given in full) | – | > 25 | ED50 (Rattus norvegicus [12]): inactive
27 | COc1ccc2c(c1O)C13CCN(CC4CC4)C(C2)C1C[C@H](C)C(=O)C3 (stereo not given in full) | > 28 | 9.7 | –
28 | CC(C)=CCN1CC[C@]2(C)c3cc(O)ccc3C[C@H]1[C@H]2C [(+)-PENTAZOCINE] | 36.4 | 13 | –
29 | C[C@H]1CC2C3Cc4ccc(O)c5c4C2(CCN3CC2CC2)C(O5)C1=O (stereo not given in full) | 4.4 | 1.1 | –
30 | COc1ccc2c(c1O)C13CCN(CC4CC4)C(C2)C1[C@@H](C)[C@H](C)C(=O)C3 (stereo not given in full) | > 25 | > 25 | –
31 | CN1CC[C@]23c4c5ccc(O)c4O[C@H]2C(=O)CC[C@H]3[C@H]1C5 [HYDROMORPHONE] | – | 0.3 | ED50 (Rattus norvegicus [6]): 1.3 µmol/kg
32 | C[C@H]1[C@H]2Cc3ccc(O)cc3[C@]1(C)CCN2CC1CC1 [CYCLAZOCINE] | 0.8 | 0.4 | –
33 | COc1ccc2c3c1O[C@H]1c4[nH]c(C)cc4CC4C(C2)N(C)CCC341 (stereo not given in full) | – | > 29 | ED50 (Rattus norvegicus [13]): inactive
34 | C[C@H]1CC2(O)C3Cc4ccc(O)c5c4C2(CCN3CC2CCC2)[C@@H](O5)C1=O (stereo not given in full) | 14.6 | 3.5 | –
35 | COc1ccc2c3c1O[C@H]1[C@@H](O)C=C[C@H]4[C@@H](C2)N(C)CC[C@@]341 [CODEINE] | – | 10.3 | ED50 (Rattus norvegicus [6]): 75 µmol/kg
36 | COc1ccc2c3c1O[C@H]1[C@@H](O)[C@@H](CC(C)=O)CC4C(C2)N(C)CCC341 (stereo not given in full) | – | > 28 | ED50 (Rattus norvegicus [7]): inactive
37 | CCCCC[C@H]1CC2C3Cc4ccc(OC)c5c4C2(CCN3C)[C@@H](O5)C1=O (stereo not given in full) | – | 20.7 | –
38 | Oc1ccc2c(c1)[C@@]13CCCC[C@@]1(O)[C@@H](C2)N(CC1CCC1)CC3 [BUTORPHANOL] | 2 | 0.3 | –
39 | COc1ccc2c3c1O[C@H]1C(=O)[C@@H](C)[C@H](C)C4C(C2)N(CC2CC2)CCC341 (stereo not given in full) | 2.4 | > 25 | –
40 | CC[C@H]1CC2C3Cc4ccc(OC)c5c4C2(CCN3C)[C@@H](O5)C1=O (stereo not given in full) | – | 4.6 | ED50 (Rattus norvegicus [14]): inactive
41 | COc1ccc2c3c1O[C@H]1C(=O)[C@@H](C)CC4(O)C(C2)N(CC2CCC2)CCC314 (stereo not given in full) | – | 1.2 | ED50 (Rattus norvegicus [15]): inactive
42 | COc1ccc2c3c1O[C@H]1C(=O)[C@@H](C)CC4C(C2)N(CC2CCC2)CCC341 (stereo not given in full) | > 25 | > 25 | –
43 | C[C@H]1CC2C3Cc4ccc(O)c5c4C2(CCN3CC2CCC2)[C@@H](O5)C1=O (stereo not given in full) | 33.1 | 0.8 | –
44 | COc1ccc2c3c1O[C@H]1C(=O)CC[C@H]4[C@@H](C2)N(C)CC[C@]314 [HYDROCODONE] | – | 2.4 | ED50 (Rattus norvegicus [6]): 5.2 µmol/kg
